Converted amounts (≈) assume the structure as drawn.
Legend:
Pseudomonas aeruginosa [1] = assay: Evaluated for minimum inhibitory concentration against gram-negative bacteria Pseudomonas aeruginosa UI-18; format: functional
Summary of the method: (§1)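 Broth microdilution MIC by standard technique. Values come from duplicate experiments and are stated as accurate to ±50%.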

Escherichia coli [2] = assay: In vivo protective dose for mouse protection assay in Escherichia coli Vogel after peroral administration; format: functional; conditions: po, read-out: PD50
Summary of the method: (§2)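 Female Charles River CD-1 mice were given an acute, lethal, systemic infection. A single dose of compound was given at the time of challenge, by the route stated in the line, with 16 animals per dose level. The read-out is the median protective dose (PD50, mg/kg). Per the footnote, values come from 16 animals per test, with a mean variation of ±34%.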

Staphylococcus aureus [3] = assay: Evaluated for minimum inhibitory concentration against […] bacteria Staphylococcus aureus UC-76; format: functional; summary of the method: as §1
Escherichia coli [4] = assay: Evaluated for minimum concentration needed to produce linear DNA at an intensity relative to oxolinic acid at 10 mg/mL. by gyrase mediated cleavage of DNA in Escherichia coli 560.; format: functional; conditions: read-out: MIC
Staphylococcus aureus [5] = assay: In vivo protective dose was determined against Staphylococcus aureus VC76. after subcutaneous administration; format: functional; conditions: sc, read-out: PD50; summary of the method: as §2
[6] = Evaluated for minimum inhibitory concentration against […] bacteria […] SV-1; format: functional; summary of the method: as §1
Klebsiella pneumoniae = assay: Evaluated for minimum inhibitory concentration against gram-negative bacteria Klebsiella pneumoniae MGH-2; format: functional; summary of the method: as §1
Streptococcus pneumoniae [7] = assay: In vivo protective dose was determined against Streptococcus pneumoniae SV-1 after subcutaneous administration; conditions: sc, read-out: PD50
Enterococcus faecalis [8] = assay: Evaluated for minimum inhibitory concentration against gram-positive bacteria Staphylococcus faecalis MGH-2
Pseudomonas aeruginosa [9] = assay: In vivo protective dose was determined against Pseudomonas aeruginosa UI-18. after peroral administration; format: functional; conditions: po, read-out: PD50; summary of the method: as §2
Streptococcus pneumoniae [10] = assay: In vivo protective dose was determined against Streptococcus pneumoniae SV-1 after peroral administration; conditions: po, read-out: PD50
Pseudomonas = assay: Evaluated for minimum inhibitory concentration against gram-negative bacteria Pseudomonas rettgeri H1771; format: functional; summary of the method: as §1
Escherichia coli [11] = assay: In vivo protective dose was determined in mouse protection assay in Escherichia coli Vogel after subcutaneous administration; format: functional; conditions: sc, read-out: PD50; summary of the method: as §2
Staphylococcus aureus [12] = assay: Evaluated for minimum inhibitory concentration against […] bacteria Staphylococcus aureus H228; format: functional; summary of the method: as §1
Streptococcus pyogenes [13] = assay: Evaluated for minimum inhibitory concentration against gram-positive bacteria Streptococcus pyogenes C203
Streptococcus pyogenes [14] = assay: In vivo protective dose was determined against Streptococcus pyogenes after peroral administration; conditions: po, read-out: PD50
Streptococcus pyogenes [15] = assay: In vivo protective dose was determined against Streptococcus pyogenes after subcutaneous administration; conditions: sc, read-out: PD50
Pseudomonas aeruginosa [16] = assay: In vivo protective dose was determined against Pseudomonas aeruginosa UI-18. after subcutaneous administration; format: functional; conditions: sc, read-out: PD50; summary of the method: as §2
Escherichia coli [17] = assay: Evaluated for minimum inhibitory concentration against gram-negative bacteria Escherichia coli Vogel; format: functional; summary of the method: as §1
Enterobacter cloacae = assay: Evaluated for minimum inhibitory concentration against gram-negative bacteria Enterobacter cloacae HA 2646; format: functional
Staphylococcus aureus [18] = assay: In vivo protective dose was determined against Staphylococcus aureus VC76 after peroral administration; format: functional; conditions: po, read-out: PD50; summary of the method: as §2
Enterococcus faecalis [19] = assay: Evaluated for minimum inhibitory concentration against […] bacteria, Staphylococcus faecalis MGH-2; format: functional; summary of the method: as §1
Escherichia coli [20] = assay: `Evaluated for minimum concentration needed to produce linear DNA at an intensity relative to oxolinic acid at 10 mg/mL. by gyrase mediated cleavage of DNA in Escherichia coli 560.; format: functional
Summary of the method: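 DNA gyrase isolated from Escherichia coli. The read-out is the minimum drug concentration (μg/mL) that induces gyrase-mediated DNA cleavage, giving linear DNA at an intensity relative to oxolinic acid at 10 mg/mL.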

Pseudomonas aeruginosa [21] = assay: Evaluated for minimum inhibitory concentration against gram-negative bacteria Pseudomonas aeruginosa UI-18

SMILES | MIC (Pseudomonas aeruginosa [1]) | ED50 (Escherichia coli [2]) | MIC (Staphylococcus aureus [3]) | minimum concentration for gyrase-mediated DNA cleavage (Escherichia coli [4]) | ED50 (Staphylococcus aureus [5]) | MIC [6] | MIC (Klebsiella pneumoniae) | ED50 (Streptococcus pneumoniae [7]) | MIC (Enterococcus faecalis [8]) | ED50 (Pseudomonas aeruginosa [9]) | ED50 (Streptococcus pneumoniae [10]) | MIC (Pseudomonas) | ED50 (Escherichia coli [11]) | MIC (Staphylococcus aureus [12]) | MIC (Streptococcus pyogenes [13]) | ED50 (Streptococcus pyogenes [14]) | ED50 (Streptococcus pyogenes [15]) | ED50 (Pseudomonas aeruginosa [16]) | MIC (Escherichia coli [17]) | MIC (Enterobacter cloacae) | further results
CCn1cc(C(=O)O)c(=O)c2cc(F)c(N3CCC4(CCN(C)C4)C3)c(F)c21 (stereo not drawn) | 0.8 µg/mL (≈ 2.04 µM) | 8.4 mg/kg | 0.006 µg/mL (≈ 0.0153 µM) | 1 µg/mL | 4 mg/kg | 0.4 µg/mL (≈ 1.02 µM) | 0.1 µg/mL (≈ 0.255 µM) | 11 mg/kg | 0.1 µg/mL (≈ 0.255 µM) | 140 mg/kg | 43 mg/kg | 0.8 µg/mL (≈ 2.04 µM) | 3.4 mg/kg | 0.1 µg/mL (≈ 0.255 µM) | 0.2 µg/mL (≈ 0.511 µM) | 38 mg/kg | 27 mg/kg | 70 mg/kg | 0.006 µg/mL (≈ 0.0153 µM) | 0.1 µg/mL (≈ 0.255 µM) | ED50 (Staphylococcus aureus [18]): 9 mg/kg
CCn1cc(C(=O)O)c(=O)c2cc(F)c(N3CCC4(CCN(C)C4)C3)nc21 (stereo not drawn) | 1.6 µg/mL (≈ 4.27 µM) | 11.4 mg/kg | 0.025 µg/mL (≈ 0.0668 µM) | 10 µg/mL | 3.6 mg/kg | 0.8 µg/mL (≈ 2.14 µM) | 0.4 µg/mL (≈ 1.07 µM) | 16 mg/kg | 0.2 µg/mL (≈ 0.534 µM) | 200 mg/kg | 30 mg/kg | 1.6 µg/mL (≈ 4.27 µM) | 4.4 mg/kg | 0.1 µg/mL (≈ 0.267 µM) | 0.4 µg/mL (≈ 1.07 µM) | 27 mg/kg | 13 mg/kg | 58 mg/kg | 0.1 µg/mL (≈ 0.267 µM) | 0.4 µg/mL (≈ 1.07 µM) | ED50 (Staphylococcus aureus [18]): 8.5 mg/kg
CCn1cc(C(=O)O)c(=O)c2cc(F)c(N3CCCC4(CCCNC4)C3)c(F)c21 (stereo not drawn) | 12.5 µg/mL (≈ 30.8 µM) | – | 0.4 µg/mL (≈ 0.987 µM) | 7.5 µg/mL | – | 6.3 µg/mL (≈ 15.5 µM) | 6.3 µg/mL (≈ 15.5 µM) | – | – | – | – | 25 µg/mL (≈ 61.7 µM) | – | 3.1 µg/mL (≈ 7.65 µM) | 3.1 µg/mL (≈ 7.65 µM) | – | – | – | 3.1 µg/mL (≈ 7.65 µM) | 6.3 µg/mL (≈ 15.5 µM) | MIC (Enterococcus faecalis [19]): 3.1 µg/mL (≈ 7.65 µM)
O=C(O)c1cn(C2CC2)c2c(F)c(N3CCC4(CCNC4)C3)c(F)cc2c1=O (stereo not drawn) | 1.6 µg/mL (≈ 4.11 µM) | > 100 mg/kg | 0.025 µg/mL (≈ 0.0642 µM) | 0.1 µg/mL | – | 0.1 µg/mL (≈ 0.257 µM) | 0.4 µg/mL (≈ 1.03 µM) | – | 0.4 µg/mL (≈ 1.03 µM) | – | – | 0.8 µg/mL (≈ 2.05 µM) | 7 mg/kg | 0.2 µg/mL (≈ 0.514 µM) | 0.025 µg/mL (≈ 0.0642 µM) | – | – | – | 0.2 µg/mL (≈ 0.514 µM) | 0.2 µg/mL (≈ 0.514 µM) | –
CCN1CCC2(CCN(c3nc4c(cc3F)c(=O)c(C(=O)O)cn4CC)C2)C1 (stereo not drawn) | 3.1 µg/mL (≈ 7.98 µM) | 10.3 mg/kg | 0.2 µg/mL (≈ 0.515 µM) | – | – | 1.6 µg/mL (≈ 4.12 µM) | 0.4 µg/mL (≈ 1.03 µM) | – | 0.8 µg/mL (≈ 2.06 µM) | – | – | 6.3 µg/mL (≈ 16.2 µM) | 15 mg/kg | 0.4 µg/mL (≈ 1.03 µM) | 1.6 µg/mL (≈ 4.12 µM) | – | – | – | 0.4 µg/mL (≈ 1.03 µM) | 1.6 µg/mL (≈ 4.12 µM) | MIC (Escherichia coli [20]): 5 µg/mL (≈ 12.9 µM)
CCn1cc(C(=O)O)c(=O)c2cc(F)c(N3CCC4(CCNC4)C3)c(F)c21 (stereo not drawn) | 0.8 µg/mL (≈ 2.12 µM) | > 100 mg/kg | 0.05 µg/mL (≈ 0.132 µM) | 2.5 µg/mL | – | 0.2 µg/mL (≈ 0.53 µM) | 0.2 µg/mL (≈ 0.53 µM) | – | 0.2 µg/mL (≈ 0.53 µM) | – | – | 1.6 µg/mL (≈ 4.24 µM) | 15 mg/kg | 0.1 µg/mL (≈ 0.265 µM) | 0.1 µg/mL (≈ 0.265 µM) | – | – | – | 0.1 µg/mL (≈ 0.265 µM) | 0.2 µg/mL (≈ 0.53 µM) | –
CC1COc2c(N3CCC4(CCN(C)C4)C3)c(F)cc3c(=O)c(C(=O)O)cn1c23 (stereo not drawn) | 0.8 µg/mL (≈ 1.99 µM) | 14 mg/kg | 0.006 µg/mL (≈ 0.0149 µM) | 1 µg/mL | 2.1 mg/kg | 0.2 µg/mL (≈ 0.498 µM) | 0.1 µg/mL (≈ 0.249 µM) | 11.5 mg/kg | 0.1 µg/mL (≈ 0.249 µM) | 200 mg/kg | 63 mg/kg | 0.4 µg/mL (≈ 0.996 µM) | 4.5 mg/kg | 0.1 µg/mL (≈ 0.249 µM) | 0.1 µg/mL (≈ 0.249 µM) | 31 mg/kg | 6 mg/kg | 56 mg/kg | 0.025 µg/mL (≈ 0.0623 µM) | 0.2 µg/mL (≈ 0.498 µM) | ED50 (Staphylococcus aureus [18]): 12.5 mg/kg
CN1CCC2(CCN(c3c(F)cc4c(=O)c(C(=O)O)cn(C5CC5)c4c3F)C2)C1 (stereo not drawn) | – | 5 mg/kg | 0.013 µg/mL (≈ 0.0322 µM) | 0.5 µg/mL | – | 0.05 µg/mL (≈ 0.124 µM) | 0.1 µg/mL (≈ 0.248 µM) | – | 0.1 µg/mL (≈ 0.248 µM) | – | – | 0.2 µg/mL (≈ 0.496 µM) | 2 mg/kg | 0.25 µg/mL (≈ 0.62 µM) | 0.05 µg/mL (≈ 0.124 µM) | – | – | – | 0.05 µg/mL (≈ 0.124 µM) | 0.05 µg/mL (≈ 0.124 µM) | MIC (Pseudomonas aeruginosa [21]): 0.8 µg/mL (≈ 1.98 µM)
CCN1CCC2(CCN(c3c(F)cc4c(=O)c(C(=O)O)cn(CC)c4c3F)C2)C1 (stereo not drawn) | 3.1 µg/mL (≈ 7.65 µM) | 13 mg/kg | 0.1 µg/mL (≈ 0.247 µM) | 5 µg/mL | – | 0.8 µg/mL (≈ 1.97 µM) | 0.2 µg/mL (≈ 0.493 µM) | 43 mg/kg | 0.2 µg/mL (≈ 0.493 µM) | > 100 mg/kg | 68 mg/kg | 1.6 µg/mL (≈ 3.95 µM) | 6 mg/kg | 0.2 µg/mL (≈ 0.493 µM) | 0.4 µg/mL (≈ 0.987 µM) | 70 mg/kg | 38 mg/kg | 180 mg/kg | 0.2 µg/mL (≈ 0.493 µM) | 0.4 µg/mL (≈ 0.987 µM) | –
O=C(O)c1cn(C2CC2)c2c(F)c(N3CCC4(CCCN4)C3)c(F)cc2c1=O (stereo not drawn) | 0.2 µg/mL (≈ 0.514 µM) | 4 mg/kg | 0.4 µg/mL (≈ 1.03 µM) | 0.5 µg/mL | – | 0.4 µg/mL (≈ 1.03 µM) | 0.1 µg/mL (≈ 0.257 µM) | – | 0.4 µg/mL (≈ 1.03 µM) | – | – | 0.8 µg/mL (≈ 2.05 µM) | 1 mg/kg | 0.05 µg/mL (≈ 0.128 µM) | 0.4 µg/mL (≈ 1.03 µM) | – | – | – | 0.025 µg/mL (≈ 0.0642 µM) | 0.025 µg/mL (≈ 0.0642 µM) | –

— ChEMBL document CHEMBL1125136, “Quinolone antibacterial agents substituted at the 7-position with spiroamines. Synthesis and structure-activity relationships” (1990)
